The target of assay [1] is T1, Casein kinase II alpha/beta (Homo sapiens, UniProt P68400). Nature of the assay: Inhibition of human CK2-alpha/beta expressed in Escherichia coli BL21(DE3) using RRRDDDSDDD peptide as substrate after 15 mins by capillary electrophoresis method.
Assay [2] concerns MCF7. Nature of the assay: Cytotoxicity against human MCF7 cells assessed as inhibition of cell viability at 10 uM after 48 hrs by MTT assay. The assay is classed as functional, cell-based. An outline of the steps:
(§1)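 MCF-7 cells grown in RPMI 1640 with GlutaMax and 10% FCS. Seeded at 1 x 10^5 cells/well and left overnight, then given fresh medium with inhibitor at 10 or 100 µM; 1% DMSO as control. After 48 h at 37 °C, 5% CO₂, MTT was added (0.5 mg/mL final) for 2 h. Formazan dissolved in DMSO and read at 570 nm against 630 nm reference. Triplicates, three independent experiments, mean ± SD.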
Background: Formazan colour is commonly taken as a measure of viable cells.

Assay [3] concerns MCF7. Description: Cytotoxicity against human MCF7 cells assessed as inhibition of cell viability at 100 uM after 48 hrs by MTT assay relative to control. The class given is functional. As to conditions: MCF7, 48 h. An outline of the steps:
as §1

For assay [4], the target named is T1, Casein kinase II alpha/beta. Description: ATP-competitive inhibition of human CK2-alpha/beta expressed in Escherichia coli BL21(DE3) using RRRDDDSDDD peptide as substrate after 15 mins in presence of varying levels of ATP by capillary electrophoresis method.
Assay [5] has as its target Casein kinase 2 (Homo sapiens, UniProt P67870+P68400+P19784+Q8NEV1). Nature of the assay: Inhibition of CK2 (unknown origin). The class given is protein assay.

Active and inactive are the calls of the source. No cut-off for these calls is given here. Bounds are passed on as bounds.

A word on the IC50: it is the concentration needed to halve the response being measured. For orientation: inhibition means the percentage by which the read-out fell short of the control. As usually defined, the Ki is a dissociation constant, usually derived from enzyme kinetics or from competition with a known ligand.

As to `CCCCCCCCCCCC1=C(O)C(=O)C2=C(OC(N)=C(C#N)C2c2ccc3c(c2)OCO3)C1=O` (stereo unspecified), in assay [1], the IC50 was determined as 1940 nM.

In assay [1], `CCCCCCCCCCCC1=C(O)C(=O)C2=C(OC(N)=C(C#N)C2c2ccc([N+](=O)[O-])cc2)C1=O` (stereo unspecified) showed a half-inhibitory concentration (IC50) of 220 nM. In addition, in assay [2], the inhibition result was “inactive”. Moreover, the inhibition at 100 µM in assay [3] came to 90%.

For `CCCCCCCCCCCC1=C(O)C(=O)C2=C(OC(N)=C(C#N)C2c2ccccc2)C1=O` (stereo unspecified), the IC50 in assay [1] amounted to 570 nM. In addition, in assay [2], the inhibition result is “inactive”. Further, the inhibition constant (Ki) in assay [4] stood at 390 nM. Moreover, the inhibition at 100 µM in assay [3] worked out at 50%.

Take `CCCCCCCCCCCC1=C(O)C(=O)C2=C(OC(N)=C(C#N)C2c2cccnc2)C1=O` (stereo unspecified): in assay [1], the IC50 amounted to 1380 nM.

The compound `CCCCCCCCCCCC1=C(O)C(=O)C2=C(OC(N)=C(C#N)C2c2ccc(C(=O)O)cc2)C1=O` (stereo unspecified) showed an IC50 in assay [1] of 1360 nM.

Compound `CCCCCCCCCCCC1=C(O)C(=O)C2=C(OC(N)=C(C#N)C2CCCCCC)C1=O` (stereo unspecified) displayed an IC50 in assay [1] of 3710 nM. This IC50 lies about 2.7-fold higher than the previous one.

In assay [1], `CCCCCCCCCCCC1=C(O)C(=O)C2=C(OC(N)=C(C#N)C2c2ccc(OC)cc2)C1=O` (stereo unspecified) came in with an IC50 of 840 nM. Besides, the inhibition entry in assay [2] was “inactive”. Further, the inhibition at 100 µM in assay [3] amounted to 55%.

Compound `CCCCCCCCC1=C(O)C(=O)C2=C(OC(N)=C(C#N)C2c2ccc([N+](=O)[O-])cc2)C1=O` (stereo unspecified) showed a half-inhibitory concentration (IC50) in assay [1] of 1990 nM. In other words, the single-digit micromolar range.

As to `CCCCCCCCCCCC1=C(O)C(=O)C2=C(OC(N)=C(C#N)C2c2ccc(Cl)cc2)C1=O` (stereo unspecified), the IC50 in assay [1] is 900 nM; in assay [5], less than 1000 nM. In assay [2], the inhibition entry is “inactive”.

Consider `CCCCCCCCCCCC1=C(O)C(=O)C2=C(OC(N)=C(C#N)C2c2ccco2)C1=O` (stereo unspecified), for which the IC50 in assay [1] is 720 nM.

Regarding `CCCCCCCCCCCC1=C(O)C(=O)C2=C(OC(N)=C(C#N)C2c2ccncc2)C1=O` (stereo unspecified), the IC50 in assay [1] stood at 1440 nM.

In assay [1], `CCCCCCCCCCCC1=C(O)C(=O)C2=C(OC(N)=C(C#N)C2c2cccc([N+](=O)[O-])c2)C1=O` (stereo unspecified) gave an IC50 of 890 nM. Besides, the inhibition entry in assay [2] is “inactive”. Further, the inhibition at 100 µM in assay [3] turned out to be 65%.

Consider `CCCCCCCCCCCC1=C(O)C(=O)C2=C(OC(N)=C(C#N)C2c2cccc(F)c2)C1=O` (stereo unspecified), for which, in assay [1], inhibition was half-maximal at 996 nM (IC50). Besides, the inhibition result in assay [2] was “inactive”. Further, the inhibition at 100 µM in assay [3] came out at 60%.

The values are drawn from ChEMBL document CHEMBL4251619, “A new family of densely functionalized fused-benzoquinones as potent human protein kinase CK2 inhibitors” (Eur J Med Chem, 2018).
